Assay results: ChEMBL document CHEMBL1255410, “Activity of the investigational fluoroquinolone finafloxacin against ciprofloxacin-sensitive and -resistant Acinetobacter baumannii isolates” (2010)
Values after ≈ are worked out from the molar mass of the structure shown.

How the values were obtained:
Assay type in all cases: functional
Acinetobacter baumannii [1] = assay: Antimicrobial activity against Acinetobacter baumannii isolate 2 at pH 7.2
Summary of the method: (§1)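 MIC by agar dilution on Mueller-Hinton agar under standard conditions (pH 7.2), against isolates with characterized gyrA/parC genes. Agar pH was checked after solidifying. Plates for both drugs were prepared the same day from freshly made media, and MICs were determined simultaneously with the pH 5.8 set.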

Acinetobacter baumannii [2] = assay: Antimicrobial activity against Acinetobacter baumannii isolate 5 at pH 7.2
Summary of the method: (§2)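 Agar dilution MIC on Mueller-Hinton agar. For the acidic condition, HCl was added to bring the agar to pH 5.8 before pouring the antibiotic plates, and the pH was checked after the agar set. The standard condition was pH 7.2. Both drugs' plates were made the same day from fresh medium, and MICs were read at the same time.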

Acinetobacter baumannii [3] = assay: Antimicrobial activity against Acinetobacter baumannii isolate 8 at pH 7.2
Summary of the method: (§3)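 Agar dilution MIC on Mueller-Hinton agar under standard conditions (pH 7.2). Antibiotic-containing plates were made the same day from freshly prepared medium. Agar pH was checked after solidifying. Both fluoroquinolones were tested simultaneously against A. baumannii isolates with characterized gyrA/parC genes. MICs are in μg/ml.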

Acinetobacter baumannii [4] = assay: Antimicrobial activity against Acinetobacter baumannii isolate 11 at pH 7.2; summary of the method: as §1
Acinetobacter baumannii [5] = assay: Antimicrobial activity against Acinetobacter baumannii isolate 12 at pH 7.2; summary of the method: as §1
Acinetobacter baumannii [6] = assay: Antimicrobial activity against Acinetobacter baumannii isolate 18 at pH 7.2; summary of the method: as §1
Acinetobacter baumannii [7] = assay: Antimicrobial activity against Acinetobacter baumannii isolate 20 harboring GyrA Ser83-Leu mutation at pH 7.2; summary of the method: as §1
Acinetobacter baumannii [8] = assay: Antimicrobial activity against Acinetobacter baumannii isolate 22 harboring GyrA Ser83-Leu mutation at pH 7.2; summary of the method: as §1
Acinetobacter baumannii [9] = assay: Antimicrobial activity against Acinetobacter baumannii isolate 23 harboring GyrA Glu87-Gly mutation at pH 7.2; summary of the method: as §1
Acinetobacter baumannii [10] = assay: Antimicrobial activity against Acinetobacter baumannii isolate 25 harboring GyrA Ser83-Leu mutation at pH 7.2; summary of the method: as §1
Acinetobacter baumannii [11] = assay: Antimicrobial activity against Acinetobacter baumannii isolate 27 harboring GyrA Ser83-Leu mutation at pH 7.2; summary of the method: as §1
Acinetobacter baumannii [12] = assay: Antimicrobial activity against Acinetobacter baumannii isolate 29 harboring GyrA Ser83-Leu mutation at pH 7.2; summary of the method: as §1
Acinetobacter baumannii [13] = assay: Antimicrobial activity against Acinetobacter baumannii isolate 31 harboring GyrA Ser83-Leu mutation at pH 7.2; summary of the method: as §1
Acinetobacter baumannii [14] = assay: Antimicrobial activity against Acinetobacter baumannii isolate 32 harboring GyrA Ser83-Leu mutation at pH 7.2; summary of the method: as §2
Acinetobacter baumannii [15] = assay: Antimicrobial activity against Acinetobacter baumannii isolate 39 harboring GyrA Ser83-Leu mutation at pH 7.2; summary of the method: as §2
Acinetobacter baumannii [16] = assay: Antimicrobial activity against Acinetobacter baumannii isolate 41 harboring GyrA Ser83-Leu mutation at pH 7.2; summary of the method: as §2
Acinetobacter baumannii [17] = assay: Antimicrobial activity against Acinetobacter baumannii isolate 49 harboring GyrA Ser83-Leu and ParC Ser80-Leu mutation at pH 7.2; summary of the method: as §2
Acinetobacter baumannii [18] = assay: Antimicrobial activity against Acinetobacter baumannii isolate 52 harboring GyrA Ser83-Leu and ParC Ser80-Leu mutation at pH 7.2; summary of the method: as §2
Acinetobacter baumannii [19] = assay: Antimicrobial activity against Acinetobacter baumannii isolate 62 harboring GyrA Ser83-Leu and ParC Ser80-Leu mutation at pH 7.2; summary of the method: as §3
Acinetobacter baumannii [20] = assay: Antimicrobial activity against Acinetobacter baumannii isolate 63 harboring GyrA Ser83-Leu and ParC Glu84-Lys mutation at pH 7.2; summary of the method: as §3
Acinetobacter baumannii [21] = assay: Antimicrobial activity against Acinetobacter baumannii isolate 64 harboring GyrA Ser83-Leu and ParC Ser80-Leu mutation at pH 7.2; summary of the method: as §3
Acinetobacter baumannii [22] = assay: Antimicrobial activity against Acinetobacter baumannii isolate 65 harboring GyrA Ser83-Leu and ParC Ser80-Leu mutation at pH 7.2; summary of the method: as §3
Acinetobacter baumannii [23] = assay: Antimicrobial activity against Acinetobacter baumannii isolate 2 at pH 5.8
Summary of the method: (§4)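 MIC by agar dilution on Mueller-Hinton agar acidified to pH 5.8 with HCl before antibiotic-containing plates were poured. Agar pH was rechecked once the agar had solidified. Isolates had characterized gyrA/parC genes. Plates for both drugs were made the same day from fresh media, and MICs were read in parallel with the standard-pH set.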

Acinetobacter baumannii [24] = assay: Antimicrobial activity against Acinetobacter baumannii isolate 3 at pH 5.8; summary of the method: as §4
Acinetobacter baumannii [25] = assay: Antimicrobial activity against Acinetobacter baumannii isolate 6 at pH 5.8
Summary of the method: (§5)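 Agar dilution MIC on Mueller-Hinton agar acidified to pH 5.8 with HCl before the antibiotic-containing plates were poured. Agar pH was checked after solidifying. Plates were made the same day from fresh medium. Both fluoroquinolones were tested simultaneously against A. baumannii isolates with characterized gyrA/parC genes. MICs are in μg/ml.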

Acinetobacter baumannii [26] = assay: Antimicrobial activity against Acinetobacter baumannii isolate 9 at pH 5.8; summary of the method: as §5
Acinetobacter baumannii [27] = assay: Antimicrobial activity against Acinetobacter baumannii isolate 14 at pH 5.8; summary of the method: as §4
Acinetobacter baumannii [28] = assay: Antimicrobial activity against Acinetobacter baumannii isolate 15 at pH 5.8; summary of the method: as §4
Acinetobacter baumannii [29] = assay: Antimicrobial activity against Acinetobacter baumannii isolate 19 harboring GyrA Ser83-Leu mutation at pH 5.8; summary of the method: as §4
Acinetobacter baumannii [30] = assay: Antimicrobial activity against Acinetobacter baumannii isolate 20 harboring GyrA Ser83-Leu mutation at pH 5.8; summary of the method: as §4
Acinetobacter baumannii [31] = assay: Antimicrobial activity against Acinetobacter baumannii isolate 21 harboring GyrA Ser83-Leu mutation at pH 5.8; summary of the method: as §4
Acinetobacter baumannii [32] = assay: Antimicrobial activity against Acinetobacter baumannii isolate 24 harboring GyrA Ser83-Leu mutation at pH 5.8; summary of the method: as §4
Acinetobacter baumannii [33] = assay: Antimicrobial activity against Acinetobacter baumannii isolate 26 harboring GyrA Ser83-Leu mutation at pH 5.8; summary of the method: as §4
Acinetobacter baumannii [34] = assay: Antimicrobial activity against Acinetobacter baumannii isolate 29 harboring GyrA Ser83-Leu mutation at pH 5.8; summary of the method: as §4
Acinetobacter baumannii [35] = assay: Antimicrobial activity against Acinetobacter baumannii isolate 30 harboring GyrA Ser83-Leu mutation at pH 5.8; summary of the method: as §4
Acinetobacter baumannii [36] = assay: Antimicrobial activity against Acinetobacter baumannii isolate 31 harboring GyrA Ser83-Leu mutation at pH 5.8; summary of the method: as §4
Acinetobacter baumannii [37] = assay: Antimicrobial activity against Acinetobacter baumannii isolate 36 harboring GyrA Ser83-Leu mutation at pH 5.8; summary of the method: as §2
Acinetobacter baumannii [38] = assay: Antimicrobial activity against Acinetobacter baumannii isolate 41 harboring GyrA Ser83-Leu mutation at pH 5.8; summary of the method: as §2
Acinetobacter baumannii [39] = assay: Antimicrobial activity against Acinetobacter baumannii isolate 44 harboring GyrA Ser83-Leu and ParC Glu84-Lys mutation at pH 5.8; summary of the method: as §2
Acinetobacter baumannii [40] = assay: Antimicrobial activity against Acinetobacter baumannii isolate 47 harboring GyrA Ser83-Leu and ParC Ser80-Phe mutation at pH 5.8; summary of the method: as §2
Acinetobacter baumannii [41] = assay: Antimicrobial activity against Acinetobacter baumannii isolate 50 harboring GyrA Ser83-Leu and ParC Ser80-Leu mutation at pH 5.8; summary of the method: as §2
Acinetobacter baumannii [42] = assay: Antimicrobial activity against Acinetobacter baumannii isolate 61 harboring GyrA Ser83-Leu and ParC Ser80-Leu mutation at pH 5.8; summary of the method: as §5
Acinetobacter baumannii [43] = assay: Antimicrobial activity against Acinetobacter baumannii isolate 37 harboring GyrA Ser83-Leu mutation at pH 7.2; summary of the method: as §2

With O=C(O)c1cn(C2CC2)c2cc(N3CCNCC3)c(F)cc2c1=O [CIPROFLOXACIN] the MIC (Acinetobacter baumannii [1]) was 0.06 µg/mL (≈ 0.181 µM), the MIC (Acinetobacter baumannii [2]) was 0.12 µg/mL (≈ 0.362 µM) and the MIC (Acinetobacter baumannii [3]) was 0.25 µg/mL (≈ 0.754 µM). The MIC (Acinetobacter baumannii [4]) was 0.25 µg/mL (≈ 0.754 µM), the MIC (Acinetobacter baumannii [5]) was 0.5 µg/mL (≈ 1.51 µM) and the MIC (Acinetobacter baumannii [6]) was 1 µg/mL (≈ 3.02 µM). The MIC (Acinetobacter baumannii [7]) was 2 µg/mL (≈ 6.04 µM), the MIC (Acinetobacter baumannii [8]) was 4 µg/mL (≈ 12.1 µM) and the MIC (Acinetobacter baumannii [9]) was 4 µg/mL (≈ 12.1 µM). It also gave an MIC (Acinetobacter baumannii [10]) of 4 µg/mL (≈ 12.1 µM), an MIC (Acinetobacter baumannii [11]) of 4 µg/mL (≈ 12.1 µM) and an MIC (Acinetobacter baumannii [12]) of 4 µg/mL (≈ 12.1 µM). It also gave an MIC (Acinetobacter baumannii [13]) of 8 µg/mL (≈ 24.1 µM), an MIC (Acinetobacter baumannii [14]) of 16 µg/mL (≈ 48.3 µM) and an MIC (Acinetobacter baumannii [15]) of 16 µg/mL (≈ 48.3 µM). It also gave an MIC (Acinetobacter baumannii [16]) of 16 µg/mL (≈ 48.3 µM), an MIC (Acinetobacter baumannii [17]) of 128 µg/mL (≈ 386 µM) and an MIC (Acinetobacter baumannii [18]) of 128 µg/mL (≈ 386 µM). The MIC (Acinetobacter baumannii [19]) was 128 µg/mL (≈ 386 µM), the MIC (Acinetobacter baumannii [20]) was > 128 µg/mL and the MIC (Acinetobacter baumannii [21]) was > 128 µg/mL. The MIC (Acinetobacter baumannii [22]) was > 128 µg/mL, the MIC (Acinetobacter baumannii [23]) was 2 µg/mL (≈ 6.04 µM) and the MIC (Acinetobacter baumannii [24]) was 2 µg/mL (≈ 6.04 µM). For the same molecule, the MIC (Acinetobacter baumannii [25]) was 2 µg/mL (≈ 6.04 µM), the MIC (Acinetobacter baumannii [26]) was 2 µg/mL (≈ 6.04 µM) and the MIC (Acinetobacter baumannii [27]) was 4 µg/mL (≈ 12.1 µM). The MIC (Acinetobacter baumannii [28]) was 4 µg/mL (≈ 12.1 µM), the MIC (Acinetobacter baumannii [29]) was 4 µg/mL (≈ 12.1 µM) and the MIC (Acinetobacter baumannii [30]) was 4 µg/mL (≈ 12.1 µM). For the same molecule, the MIC (Acinetobacter baumannii [31]) was 32 µg/mL (≈ 96.6 µM), the MIC (Acinetobacter baumannii [32]) was 32 µg/mL (≈ 96.6 µM) and the MIC (Acinetobacter baumannii [33]) was 32 µg/mL (≈ 96.6 µM). For the same molecule, the MIC (Acinetobacter baumannii [34]) was 32 µg/mL (≈ 96.6 µM), the MIC (Acinetobacter baumannii [35]) was 32 µg/mL (≈ 96.6 µM) and the MIC (Acinetobacter baumannii [36]) was 32 µg/mL (≈ 96.6 µM). The MIC (Acinetobacter baumannii [37]) was 128 µg/mL (≈ 386 µM), the MIC (Acinetobacter baumannii [38]) was > 128 µg/mL and the MIC (Acinetobacter baumannii [39]) was > 128 µg/mL. For the same molecule, the MIC (Acinetobacter baumannii [40]) was > 128 µg/mL, the MIC (Acinetobacter baumannii [41]) was > 128 µg/mL and the MIC (Acinetobacter baumannii [42]) was > 128 µg/mL. For the same molecule, the MIC (Acinetobacter baumannii [43]) was 16 µg/mL (≈ 48.3 µM).
